For 13 compounds, IC50, inhibition and Ki results are on record in ChEMBL document CHEMBL4251619, “A new family of densely functionalized fused-benzoquinones as potent human protein kinase CK2 inhibitors” (Eur J Med Chem, 2018).

One test addresses Casein kinase 2 (Homo sapiens, UniProt P67870+P68400+P19784+Q8NEV1). In words: Inhibition of CK2 (unknown origin). It counts as protein assay.
Test [1] has as its target T1, Casein kinase II alpha/beta (Homo sapiens, UniProt P68400). In words: Inhibition of human CK2-alpha/beta expressed in Escherichia coli BL21(DE3) using RRRDDDSDDD peptide as substrate after 15 mins by capillary electrophoresis method.
Test [2] deals with MCF7. In words: Cytotoxicity against human MCF7 cells assessed as inhibition of cell viability at 10 uM after 48 hrs by MTT assay. In kind it is functional, cell-based. In outline:
(§1)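 MCF-7 cells grown in RPMI 1640 with GlutaMax and 10% FCS. Seeded at 1 x 10^5 cells/well and left overnight, then given fresh medium with inhibitor at 10 or 100 µM; 1% DMSO as control. After 48 h at 37 °C, 5% CO₂, MTT was added (0.5 mg/mL final) for 2 h. Formazan dissolved in DMSO and read at 570 nm against 630 nm reference. Triplicates, three independent experiments, mean ± SD.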

Test [3] relates to MCF7. In words: Cytotoxicity against human MCF7 cells assessed as inhibition of cell viability at 100 uM after 48 hrs by MTT assay relative to control. It counts as functional. The settings on record: MCF7, 48 h. In outline:
as §1
A general note: Tetrazolium assays rely on reduction of a dye to a coloured formazan, in cell work by metabolically active cells.

Test [4] has as its target T1, Casein kinase II alpha/beta. In words: ATP-competitive inhibition of human CK2-alpha/beta expressed in Escherichia coli BL21(DE3) using RRRDDDSDDD peptide as substrate after 15 mins in presence of varying levels of ATP by capillary electrophoresis method.

Calls of active or inactive are those of the source. The calls are words filed in the database; no cut-off is given here. Bounds are passed on as bounds.

Broadly, the IC50 is the concentration that inhibits the measured activity by half. High values mean a need for much substance, low ones inhibition by little substance. By inhibition is commonly meant the relative decrease from the control value, in per cent. Take `CCCCCCCCCCCC1=C(O)C(=O)C2=C(OC(N)=C(C#N)C2c2ccc(Cl)cc2)C1=O` (stereo unspecified): the IC50 was less than 1000 nM against Casein kinase 2 and 900 nM in test [1]. For the same compound, the inhibition entry in the test on MCF7 [2] is “inactive”.
`CCCCCCCCCCCC1=C(O)C(=O)C2=C(OC(N)=C(C#N)C2c2ccco2)C1=O` (stereo unspecified): in test [1], the IC50 amounted to 720 nM.
Still for that read-out and setting: then `CCCCCCCCCCCC1=C(O)C(=O)C2=C(OC(N)=C(C#N)C2c2ccc(C(=O)O)cc2)C1=O` (stereo unspecified), with 1360 nM.
In test [1], `CCCCCCCCCCCC1=C(O)C(=O)C2=C(OC(N)=C(C#N)C2c2ccc([N+](=O)[O-])cc2)C1=O` (stereo unspecified) displayed an IC50 of 220 nM. For the same compound, in the test with MCF7 [3], the inhibition at 100 µM turned out to be 90%. In addition, in the test on MCF7 [2], the inhibition entry was “inactive”.
Compound `CCCCCCCCCCCC1=C(O)C(=O)C2=C(OC(N)=C(C#N)C2CCCCCC)C1=O` (stereo unspecified) yielded an IC50 in test [1] of 3710 nM.
The same measure, in the same setting: then `CCCCCCCCCCCC1=C(O)C(=O)C2=C(OC(N)=C(C#N)C2c2cccnc2)C1=O` (stereo unspecified), with 1380 nM.
On to `CCCCCCCCCCCC1=C(O)C(=O)C2=C(OC(N)=C(C#N)C2c2ccc(OC)cc2)C1=O` (stereo unspecified), for which, in test [1], the IC50 is 840 nM. The inhibition at 100 µM with MCF7 [3] is 55%. Besides, the inhibition result with MCF7 [2] is “inactive”.
Take `CCCCCCCCC1=C(O)C(=O)C2=C(OC(N)=C(C#N)C2c2ccc([N+](=O)[O-])cc2)C1=O` (stereo unspecified): in test [1], it took 1990 nM to reach half-maximal inhibition (IC50).
`CCCCCCCCCCCC1=C(O)C(=O)C2=C(OC(N)=C(C#N)C2c2cccc([N+](=O)[O-])c2)C1=O` (stereo unspecified) returned an IC50 in test [1] of 890 nM. Further, in the test on MCF7 [3], the inhibition at 100 µM was found to be 65%. Further, in the test on MCF7 [2], the inhibition entry was “inactive”.
In test [1], `CCCCCCCCCCCC1=C(O)C(=O)C2=C(OC(N)=C(C#N)C2c2ccncc2)C1=O` (stereo unspecified) displayed an IC50 of 1440 nM.
Same read-out and setting: then `CCCCCCCCCCCC1=C(O)C(=O)C2=C(OC(N)=C(C#N)C2c2ccc3c(c2)OCO3)C1=O` (stereo unspecified), with 1940 nM.
Broadly, the Ki is a measure of affinity in units of concentration, obtained from inhibition or displacement. `CCCCCCCCCCCC1=C(O)C(=O)C2=C(OC(N)=C(C#N)C2c2ccccc2)C1=O` (stereo unspecified) yielded an IC50 in test [1] of 570 nM. Also, in the test on MCF7 [3], the inhibition at 100 µM was found to be 50%. Also, the Ki in test [4] was determined as 390 nM. For the same compound, the inhibition entry in the test on MCF7 [2] is “inactive”.
As for `CCCCCCCCCCCC1=C(O)C(=O)C2=C(OC(N)=C(C#N)C2c2cccc(F)c2)C1=O` (stereo unspecified), inhibition in test [1] was half-maximal at 996 nM (IC50). Also, the inhibition at 100 µM in the test on MCF7 [3] was 60%. In the test with MCF7 [2], the inhibition entry was “inactive”.
